Measured values from ChEMBL document CHEMBL1127572, “Hypoxia-selective antitumor agents. 9. Structure-activity relationships for hypoxia-selective cytotoxicity among analogues of 5-[N,N-bis(2-chloroethyl)amino]-2,4-dinitrobenzamide” (J Med Chem, 1994).
In brackets after ≈: the same amount, converted by molar mass.

Key:
CHO-AA8 = experiment: Aerobic cytotoxicity was assessed in a growth inhibition assay using log phase cultures of the chinese hamster ovary fibroblast line AA8; assay type: functional, cell-based
Method in brief: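 AA8 Chinese hamster ovary cells seeded at 200 cells/well, grown 24 h, then exposed 18 h to five 2-fold serial dilutions in duplicate. Drug washed out, cells grown a further 78 h, density read by methylene blue staining. IC50 = concentration giving 50% growth inhibition versus controls. Values are means ± SEM.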

[1] = Solubility (alpha-MEM culture medium, containing 5% fetal calf serum); assay type: physicochemical; settings: alpha-MEM culture medium with 5% fetal calf serum; read-out: S
Method in brief: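 Solubility (mM) in α-MEM with 5% fetal calf serum, measured at ambient temperature by UV spectroscopy.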

[2] = Ratio of the cytotoxicities against drug induced aerobic Walker cells and chinese hamster ovary fibroblast line AA8; assay type: functional
Method in brief: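 IC50 in AA8 divided by IC50 in Walker 256 (WS) cells. Walker cells were seeded at 225 cells/0.15 mL with continuous aerobic drug exposure over 4 days, read by MTT. Ratios are interexperiment means.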

UV4 [3] = experiment: The ratio of the cytotoxicities against UV4 cell line in the air and N2 was measured using clonogenic assay; assay type: functional, Cricetulus griseus
Method in brief: (§1)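 UV4 cells (10^6/mL, stirred 10 mL suspensions) were gassed with 5% CO2 in air or in N2 after 60 min pre-equilibration, with clonogenic survival sampled over time. Concentrations giving similar kill rates under each gas were chosen. Ratio = CT10(air)/CT10(N2). Mean ± SEM of separate experiments.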

[4] = Tested for hypersensitivity factor which is the ratio of cytotoxicities against aerobic UV4 cells and chinese hamster ovary fibroblast line AA8
UV4 [5] = experiment: Tested for the product of drug concentration and exposure time required to reduce UV4 cell survival to 10% under hypoxic condition by clonogenic assay
[6] = The ratio of the cytotoxicities against UV4 cell line in the air and N2 was measured using clonogenic assay.; assay type: functional; method in brief: as §1

Compound | IC50 (CHO-AA8; Cricetulus griseus, CHO-AA8) [µM] | solubility [1] [µM] | IC50 ratio [2] | CT10 ratio (UV4 [3]) | IC50 ratio [4] | CT10 (UV4 [5]) [µM·h] | IC50 (CHO-AA8; cho-aa8) [µM] | CT10 ratio [6]
NC(=O)c1cc(N(CCI)CCI)c([N+](=O)[O-])cc1[N+](=O)[O-] | 34 | 35 (≈ 18.7 µg/mL) | 5.2 | 42 | 2.6 | 4.4 | – | –
NC(=O)c1cc(N(CCBr)CCBr)c([N+](=O)[O-])cc1[N+](=O)[O-] | 57 | 42 (≈ 18.5 µg/mL) | 3.1 | 20 | 7.5 | 8 | – | –
O=C(NCC(O)CO)c1cc(N(CCCl)CCCl)c([N+](=O)[O-])cc1[N+](=O)[O-] (stereo not given) | 1930 | 7400 (≈ 3150 µg/mL) | 1.6 | 8.6 | 4.4 | 465 | – | –
NC(=O)c1cc(N(CCCl)CCCl)c([N+](=O)[O-])cc1[N+](=O)[O-] | – | 190 (≈ 66.7 µg/mL) | 4.1 | 58 | 6.8 | 95 | 470 | –
CS(=O)(=O)OCCN(CCOS(C)(=O)=O)c1cc(C(N)=O)c([N+](=O)[O-])cc1[N+](=O)[O-] | – | 530 (≈ 249 µg/mL) | >3 | 17 | >4 | 70 | – | –
O=C(c1cc(N(CCCl)CCCl)c([N+](=O)[O-])cc1[N+](=O)[O-])N1CCOCC1 | 240 | 30 (≈ 12.6 µg/mL) | 4.1 | 1.3 | 23 | 125 | – | –
O=C(O)CCNC(=O)c1cc(N(CCCl)CCCl)c([N+](=O)[O-])cc1[N+](=O)[O-] | 6100 | 11000 (≈ 4660 µg/mL) | 1.5 | 2.3 | 1.1 | 12000 | – | –
CS(=O)(=O)OCCN(CCCl)c1cc(C(N)=O)c([N+](=O)[O-])cc1[N+](=O)[O-] | 945 | 840 (≈ 345 µg/mL) | 6 | – | 13 | 48 | – | 60
C[N+](C)([O-])CCNC(=O)c1cc(N(CCCl)CCCl)c([N+](=O)[O-])cc1[N+](=O)[O-] | 7290 | > 42000 | 2.3 | 8 | 1.7 | 4500 | – | –
NC(=S)c1cc(N(CCCl)CCCl)c([N+](=O)[O-])cc1[N+](=O)[O-] | > 25 | 38 (≈ 14 µg/mL) | >1 | >3 | >2 | 19 | – | –
CS(=O)(=O)NS(=O)(=O)c1cc(N(CCCl)CCCl)c([N+](=O)[O-])cc1[N+](=O)[O-] | 466 | 32000 (≈ 14900 µg/mL) | 1.5 | 5.2 | 1 | 980 | – | –
CN(C)CCNC(=O)c1cc(N(CCCl)CCCl)c([N+](=O)[O-])cc1[N+](=O)[O-] | 220 | 35000 (≈ 14800 µg/mL) | 5.6 | 60 | 3.9 | 21 | – | –
O=C(NCCO)c1cc(N(CCCl)CCCl)c([N+](=O)[O-])cc1[N+](=O)[O-] | > 100 | 100 (≈ 39.5 µg/mL) | – | – | – | – | – | –
N#Cc1cc(N(CCCl)CCCl)c([N+](=O)[O-])cc1[N+](=O)[O-] | 24 | 120 (≈ 40 µg/mL) | 3.2 | 8.5 | 6.8 | 10 | – | –
NC(=O)c1cc(NCCCl)c([N+](=O)[O-])cc1[N+](=O)[O-] | 748 | – | 380 | – | 1.4 | – | – | –
O=C(NCCN1CCOCC1)c1cc(N(CCCl)CCCl)c([N+](=O)[O-])cc1[N+](=O)[O-] | 920 | 4700 (≈ 2180 µg/mL) | 3.7 | 45 | 3 | 83 | – | –
CCN(CCCl)c1cc(C(N)=O)c([N+](=O)[O-])cc1[N+](=O)[O-] | > 97 | 160 (≈ 50.7 µg/mL) | >1 | – | – | > 300 | – | –
NS(=O)(=O)c1cc(N(CCCl)CCCl)c([N+](=O)[O-])cc1[N+](=O)[O-] | 2 | 160 (≈ 62 µg/mL) | 1.7 | 2.1 | 1.5 | 5.7 | – | –
CNC(=O)c1cc(N(CCCl)CCCl)c([N+](=O)[O-])cc1[N+](=O)[O-] | > 100 | 200 (≈ 73 µg/mL) | – | – | – | > 360 | – | –
CN(C)C(=O)c1cc(N(CCCl)CCCl)c([N+](=O)[O-])cc1[N+](=O)[O-] | 310 | 130 (≈ 49.3 µg/mL) | <0.3 | >20 | 1.4 | 250 | – | –
O=C(O)c1cc(N(CCCl)CCCl)c([N+](=O)[O-])cc1[N+](=O)[O-] | 10600 | 18000 (≈ 6340 µg/mL) | 4.7 | – | 1.4 | 19000 | – | >1.2
O=C(c1cc(N2CC2)c([N+](=O)[O-])cc1[N+](=O)[O-])N1CCOCC1 | 694 | – | 800 | 1.7 | 330 | 30 | – | –
CCN(CCCl)c1cc(C(=O)NCCN(C)C)c([N+](=O)[O-])cc1[N+](=O)[O-] | 570 | > 38000 | 5 | 3.5 | 1.9 | 390 | – | –
NC(=O)c1cc(N2CC2)c([N+](=O)[O-])cc1[N+](=O)[O-] [TRETAZICAR] | 563 | 7900 (≈ 1990 µg/mL) | 37000 | 3.6 | 50 | 225 | – | –
